pEC50: −log10 of the molar value.

The values that follow come from ChEMBL document CHEMBL2380309, “Design, synthesis, and biological evaluation of new 2'-deoxy-2'-fluoro-4'-triazole cytidine nucleosides as potent antiviral agents” (Eur J Med Chem, 2013).

Data set [1] deals with Human immunodeficiency virus 1. Nature of the data set: Antiviral activity against HIV1 expressing VSV glycoprotein plasmid infected in human 293T cells treated 15 mins before viral infection measured after 48 hrs by luciferase reporter gene assay. The class given is functional, organism-based. The settings on record: Human immunodeficiency virus 1, HEK-293T. The essentials:
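293T cells plated 6×10⁴/well one hour before infection. Compound preincubated 15 min, then VSVG-pseudotyped env-deficient HIV-1 (pNL4-3.luc.R-E-, from Ca₃(PO₄)₂ co-transfection of 293T) added. Solvent-only control. After 48 h, cells lysed and luciferase activity read by luminometer. EC50 is the mean of at least two independent determinations.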
(In general: A reporter such as luciferase makes a cellular process visible.)

The nature of data set [2]: Selectivity index, ratio of CC50 for human MT2 cells to EC50 for HIV1. Format: toxicity, cell-based. The settings on record: read-out: Ratio CC50/EC50.
Data set [3] can be described thus: Cytotoxicity against human MT2 cells by MTT assay. The class given is cell-based. A general note: Tetrazolium assays rely on reduction of a dye to a coloured formazan, in cell work by metabolically active cells.
Data set [4] deals with Hepatitis B virus. Nature of the data set: Antiviral activity against HBV infected in human HepG2.2.15 assessed as reduction of viral e-antigen production […] by ELISA. Format: functional, organism-based. The settings on record: HepG2 2.2.15. On the technique in general: In an ELISA, binding on a coated surface is turned into a signal by an enzyme label.
A short description of data set [5]: Cytotoxicity against human HepG2.2.15 cells after 3 days by MTT assay. The class given is cell-based, HepG2 2.2.15. Summed up:
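HepG2.2.15 cells, kept in RPMI 1640 with 10% FBS and G418 at 37°C under 5% CO2, were seeded at 1×10⁵ cells/well and cultured 24 h. They were then exposed to four compound concentrations (5 wells each) for 3 days, with drug-free cells as control. MTT (5 mg/mL) was added for 4 h at 37°C, formazan dissolved in DMSO, and A490 read. Survival was expressed as % of control, and CC50 was taken by Reed-Muench from at least two independent determinations.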

In data set [6] the test system is Hepatitis B virus. The experiment in a line: Antiviral activity against HBV infected in human HepG2.2.15 assessed as reduction of viral s-antigen production […] by ELISA. Format: functional, organism-based. The note with it: HepG2 2.2.15.
The nature of data set [7]: Selectivity index, ratio of CC50 for human HepG2.2.15 cells to EC50 for HBV infected in human HepG2.2.15 assessed as reduction of viral e-antigen production.
Data set [8] can be described thus: Selectivity index, ratio of CC50 for human HepG2.2.15 cells to EC50 for HBV infected in human HepG2.2.15 assessed as reduction of viral s-antigen production.

On to `CC(C)(C)c1cn([C@]2(CO)O[C@@H](n3ccc(N)nc3=O)[C@@H](F)[C@@H]2O)nn1`, for which the pEC50 (in general, the EC50 on a negative log10 scale, so that one unit is a factor of ten) in data set [1] was 7.10. In data set [2], the selectivity ratio is more than 278. In addition, the CC50 (as a rule, the concentration that lowers cell viability or growth by half) in data set [3] was not below 25000 nM.

In turn, `CCCCc1cn([C@]2(CO)O[C@@H](n3ccc(N)nc3=O)[C@@H](F)[C@@H]2O)nn1` showed a pEC50 in data set [1] of 6.52. The CC50 in data set [3] was not below 25000 nM.

`Nc1ccn([C@@H]2O[C@@](CO)(n3cc(CC4CCCCC4)nn3)[C@@H](O)[C@@H]2F)c(=O)n1` had a pEC50 in data set [1] of 5.32. In data set [3], this compound yielded a CC50 not below 25000 nM.

`Nc1ccn([C@@H]2O[C@@](CO)(n3cc(C4(O)CCCC4)nn3)[C@@H](O)[C@@H]2F)c(=O)n1` showed a pEC50 in data set [1] of 5.89. In data set [3], this compound registered a CC50 not below 25000 nM.

For `Nc1ccn([C@@H]2O[C@@](CO)(n3cc(C4CC4)nn3)[C@@H](O)[C@@H]2F)c(=O)n1`, the pEC50 in the data set on Hepatitis B virus [4] was 6.00; in data set [1], 6.22; with Hepatitis B virus [6], 6.92. In addition, in data set [5], the CC50 at 72 h was 834000 nM. The compound also displayed a CC50 in data set [3] not below 25000 nM.

Consider `Nc1ccn([C@@H]2O[C@@](CO)(n3ccnn3)[C@@H](O)[C@@H]2F)c(=O)n1`, for which the pEC50 in data set [1] was 7.05. The selectivity ratio in data set [2] is more than 278. Further, the CC50 in data set [3] was not below 25000 nM.

Turning to `Nc1ccn([C@@H]2O[C@@](CO)(n3cc(-c4ccccc4)nn3)[C@@H](O)[C@@H]2F)c(=O)n1`, the pEC50 in the data set with Hepatitis B virus [4] is 6.60; in data set [1], 7.08; in the data set on Hepatitis B virus [6], 7.00. For the same compound, the “Ratio CC50/EC50” value in data set [7] is given as 2264. This compound also showed a CC50 at 72 h in data set [5] of 566000 nM. In addition, in data set [2], the selectivity ratio is more than 278. In data set [3], this compound came in with a CC50 not below 25000 nM.

`Cc1ccc(-c2cn([C@]3(CO)O[C@@H](n4ccc(N)nc4=O)[C@@H](F)[C@@H]3O)nn2)cc1`: the pEC50 in the data set on Hepatitis B virus [4] was less than 6.00; in data set [1], 5.43; in the data set with Hepatitis B virus [6], 8.00. Moreover, in data set [5], the CC50 at 72 h is 498000 nM. The “Ratio CC50/EC50” value in data set [8] is 49800. Also, in data set [3], the CC50 was not below 25000 nM.

In the case of `CCc1ccc(-c2cn([C@]3(CO)O[C@@H](n4ccc(N)nc4=O)[C@@H](F)[C@@H]3O)nn2)cc1`, the pEC50 in data set [1] is 6.22. Moreover, in data set [3], the CC50 is not below 25000 nM.

The compound `[N-]=[N+]=N[C@]1(CO)O[C@@H](n2ccc(N)nc2=O)[C@@H](F)[C@@H]1O` [RO-0622] gave a pEC50 in data set [1] of 9.52. Further, the CC50 in data set [3] was more than 10000 nM.

Compound `Cc1cn([C@H]2C[C@H](N=[N+]=[N-])[C@@H](CO)O2)c(=O)[nH]c1=O` [ZIDOVUDINE] gave a pEC50 in data set [1] of 7.08. In data set [3], this compound showed a CC50 not below 25000 nM.
